Screening data deposited in PubChem BioAssay by several laboratories.
PAD4 inh = inhibitors of human PAD4 | inhibition, % at 6.36 µM | AID 485272 | recombinant PAD4, RCA probe fluorescence polarization | Q9UM07 | hit rate 0.41% among 330,000;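 active = percent inhibition above a cutoff equal to the mean of all tested compounds plus 3 SD, cut at about 15% in these data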
Apaf1 inhib = human Apaf-1 inhibition; reconstituted apoptosome caspase-3 activity, DEVD-Rh110 fluorescence; inhibition, % at 20 µM; hit rate 0.71% among 330,000; AID 489030; active = inhibition of at least 40% at 20 µM
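System: reconstituted apoptosome with Apaf-1, cytochrome c, caspase-9, procaspase-3, dATP; Signal: Rh110 fluorescence intensity; Schedule: 30 min compound preincubation, 50 min activation, room temperature; Reagent: cytochrome c trigger plus (Z-DEVD)2-Rh110 caspase-3 substrate.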
GASC-1 inh = human JMJD2C demethylase inhibition; Q9H3R0; GST-JMJD2C(1-420) H3K9me3 demethylation, DELFIA europium; inhibition, % at 2.35 µM; hit rate 0.069% among 330,000; AID 2099;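 active = more than half of a compound's replicate wells show inhibition beyond 50%, single wells judged on their own value; inconclusive = some, but no more than half, of replicates pass 50% inhibition; inactive = no replicate passes 50% inhibition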;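 also: signal counts dimethyl H3K9 product captured on neutravidin plate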
Target sequence (Q9H3R0 1-420 limits assumed): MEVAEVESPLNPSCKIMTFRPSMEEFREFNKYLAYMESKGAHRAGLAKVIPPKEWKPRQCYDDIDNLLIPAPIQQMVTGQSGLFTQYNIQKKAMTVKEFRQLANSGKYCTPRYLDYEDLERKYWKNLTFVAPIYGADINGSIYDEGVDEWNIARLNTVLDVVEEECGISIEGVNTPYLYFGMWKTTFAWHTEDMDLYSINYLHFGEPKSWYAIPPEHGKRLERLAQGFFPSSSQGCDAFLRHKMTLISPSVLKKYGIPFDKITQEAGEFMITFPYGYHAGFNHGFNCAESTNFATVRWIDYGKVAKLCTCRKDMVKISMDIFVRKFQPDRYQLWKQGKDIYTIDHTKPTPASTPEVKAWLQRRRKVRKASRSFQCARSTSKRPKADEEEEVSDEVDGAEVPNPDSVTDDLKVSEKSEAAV
TDP2 inh = blocks human TDP2 phosphodiesterase activity; inhibition, % at 12.8 µM; hit rate 0.34% among 370,000; O95551; recombinant TDP2, T5PNP hydrolysis, p-nitrophenol absorbance 415 nm;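 active = inhibition above the mean of all tested compounds plus 3 SD, set per campaign, cut at about 25% in these data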
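Read-out basis: percent inhibition. System: recombinant human TDP2. Buffer or medium: Mg2+-containing Tris-HCl buffer, pH 7.5. Repeats: single replicate. Timing: reaction 2 h, 37 °C. Benchmarks: high control without enzyme, low control DMSO plus TDP2. Probe or stimulus: 5 mM T5PNP. Doses: 12.8 µM only. Measured by: epi absorbance of p-nitrophenol freed from T5PNP by hydrolysis.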
GSTO1 inh = blocks human GSTO1 in RBBP9 counter-screen. P78417. recombinant GSTO1, activity-based probe fluorescence polarization. inhibition, % at 5.96 µM. hit rate 1.1% among 300,000. AID 1974;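 active = inhibition above the campaign mean inhibition plus 3 SD, cut at about 35% in these data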
UBC9 SUMO inh = inhibitors of human SUMOylation (UBC9). AID 2006. hit rate 0.36% among 290,000. inhibition, % at 35 µM. HTRF SUMOylation assay, SAE1/SAE2 + UBC9, in vitro; in the data active = inhibition above about 50%, passing the limit was not always enough; inconclusive = no clear call, values can overlap the other calls
Target sequence (P63279 whole entry, looked up): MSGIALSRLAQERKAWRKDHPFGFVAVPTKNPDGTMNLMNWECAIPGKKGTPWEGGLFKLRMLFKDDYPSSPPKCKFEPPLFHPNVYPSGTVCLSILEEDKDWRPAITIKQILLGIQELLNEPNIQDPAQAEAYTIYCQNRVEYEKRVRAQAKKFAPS
GSTO1 inh conf = confirmation of human GSTO1 inhibitors | shares compounds with GSTO1 inh | recombinant GSTO1, probe fluorescence polarization | inhibition, % at 5.96 µM | hit rate 54% among 2,400;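 active = inhibition above the primary screen's cutoff, its mean inhibition plus 3 SD, cut at about 35% in these data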;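 also: loss of polarization as inhibitors block binding of rhodamine sulfonate ester activity probe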
PAD4 confirm = PAD4 (human) inhibition, confirmed. shares compounds with PAD4 inh. recombinant PAD4, RCA probe fluorescence polarization. inhibition, % at 6.36 µM. hit rate 28% among 1,200. AID 488796;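 active = mean inhibition across replicates above the hit cutoff set by the earlier primary screen, cut at about 15% in these data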;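 also: inhibitors block active-site labeling by the probe so polarization falls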
Apaf-1 inh conf2 = Apaf-1 inhibition, single-dose confirmed. shares compounds with Apaf1 inhib. reconstituted apoptosome, caspase-3 DEVD-Rh110 fluorescence. inhibition, % at 20 µM. hit rate 25% among 1,800;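 active = mean inhibition of at least 40% at 20 µM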
Rh110 quench = interferes with Rh110 fluorescence, flagging false Apaf-1 inhibitors | shares compounds with Apaf1 inhib | Rh110 fluorescence interference, quenched caspase reaction | activation (fluorescence interference), % at 20 µM | 1,800 tested, under 10 active;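 active = signal rise of 40% or more at 20 µM, treated as a fluorescence artifact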
Apaf1 inh interf = Apaf-1 inhibitor counter-screen fluorescence artifact. fluorescence interference counterscreen, Apaf-1 assay format. IC50, µM. shares compounds with Apaf1 inhib. 460 tested, under 10 active; call rule not given here
TDP2 confirm = human TDP2 inhibition, confirmation. shares compounds with TDP2 inh. recombinant human TDP2, absorbance read-out. inhibition, % at 12.8 µM. hit rate 22% among 1,100; in the data active = inhibition above about 25%
Large screens that a line does not name were inactive (follow-up assays come after a bar, where shown). An excerpt weighted towards active compounds, which were near 1.6% of everything screened.

Nc1ncnc2oc(-c3ccco3)c(-c3ccco3)c12	TDP2 inh 27, GSTO1 inh 56, UBC9 SUMO inh 78 | GSTO1 inh conf inactive | TDP2 confirm inactive
Cc1cc2c(N)cccc2nn1	PAD4 inh 120, Apaf1 inhib 97, TDP2 inh 77, GSTO1 inh 65 | GSTO1 inh conf 110 | PAD4 confirm inactive | Apaf-1 inh conf2 inactive | Rh110 quench inactive | TDP2 confirm 57
COc1ccc(NC(=O)Cn2c(=O)oc3cc(S(=O)(=O)N4CCCC4)ccc32)cc1	none
Cc1c(Cc2ccccc2)c(=O)oc2c(CN(C)C)c(O)c(Cl)cc12	none
O=C(CSc1ccc(Cl)cc1)NC1=NN(c2ccccc2)C(=O)C1	PAD4 inh 15, TDP2 inh 25, GSTO1 inh 42 | GSTO1 inh conf inactive | TDP2 confirm inactive
C=CCOC/C=C/C#CCN(Cc1ccc(OC)cc1OC)C(=O)Nc1ccccc1	none (no result: PAD4 inh, Apaf1 inhib, GASC-1 inh, GSTO1 inh, UBC9 SUMO inh)
C/C(=C\C(=O)c1cccnc1)Nc1ccc(O)cc1	PAD4 inh 98, TDP2 inh 27, GSTO1 inh 38, UBC9 SUMO inh inconclusive | GSTO1 inh conf inactive | PAD4 confirm inactive | TDP2 confirm inactive
Cc1nnc(N/N=C/c2ccccc2O)n1N	PAD4 inh 41, TDP2 inh 59, GSTO1 inh 72 | GSTO1 inh conf inactive | PAD4 confirm inactive | TDP2 confirm 26
CC(C(=O)NCC1CCCCC1)N1CCc2ccccc2C1 (stereo not drawn)	none
CC(=O)N(C1=C(Cl)C(=O)c2ccccc2C1=O)C1CCCCC1	PAD4 inh 17, Apaf1 inhib 85, TDP2 inh 57, GSTO1 inh 56, UBC9 SUMO inh 71 | GSTO1 inh conf 73 | PAD4 confirm inactive | Apaf-1 inh conf2 90 | Rh110 quench inactive | Apaf1 inh interf inactive | TDP2 confirm 47
COc1ccc(CN2C[C@]3(C=C(C)Cn4c(=O)n(-c5ccccc5)c(=O)n43)N(C(=O)OCc3ccccc3)C2=NC(=O)c2ccccc2)c(OC)c1	none (no result: PAD4 inh, Apaf1 inhib, GASC-1 inh, GSTO1 inh, UBC9 SUMO inh)
CCN(CC)c1ccc(/C=C2/C(=O)ON=C2C)cc1	none
CCN(CC)c1ccc(/C=C2\C(=O)N(c3nnc(C)c(=O)[nH]3)N=C2C)cc1	TDP2 inh 26, GSTO1 inh 40 | GSTO1 inh conf inactive | TDP2 confirm inactive
O=C(N1CCCCC1)N1CCC(c2nc3ccccc3[nH]2)CC1	none
O=C1C=C(N2CCOCC2)c2ccccc2C1=O	PAD4 inh 60, Apaf1 inhib 98, TDP2 inh 65, GSTO1 inh 90, UBC9 SUMO inh 96 | GSTO1 inh conf 99 | PAD4 confirm 66 | Apaf-1 inh conf2 100 | Rh110 quench inactive | Apaf1 inh interf inactive | TDP2 confirm 86
COc1ccccc1N(/N=C1\Sc2ccccc2C1=O)C(C)=O	Apaf1 inhib 83, TDP2 inh 28, GSTO1 inh 44 | GSTO1 inh conf 75 | Apaf-1 inh conf2 73 | Rh110 quench inactive | Apaf1 inh interf inactive | TDP2 confirm 45
CNC(=O)C[C@@H]1CC[C@@H]2[C@H](COc3ccc(NC(=O)c4cccc(F)c4)cc3C(=O)N2C)O1	none (no result: PAD4 inh, Apaf1 inhib, GASC-1 inh, GSTO1 inh, UBC9 SUMO inh)
COC(=O)c1ccc(Cn2ccc3ccc(-c4ccc5ccn(C(=O)c6cccc(OC)c6)c5c4)cc32)cc1	none (no result: PAD4 inh, Apaf1 inhib, GASC-1 inh, GSTO1 inh, UBC9 SUMO inh)
CC1=NN(c2ccc(F)cc2)C(=O)C1C(c1cccc(O)c1)c1c(C)[nH]n(-c2ccc(F)cc2)c1=O (stereo not drawn)	PAD4 inh 69, Apaf1 inhib 91, TDP2 inh 89, GSTO1 inh 58 | GSTO1 inh conf 36 | PAD4 confirm inactive | Apaf-1 inh conf2 inactive | Rh110 quench inactive | TDP2 confirm 48
NC(=O)C1CCN(C2=C(Cl)C(=O)c3ccccc3C2=O)CC1	Apaf1 inhib 73, TDP2 inh 50, GSTO1 inh 87 | GSTO1 inh conf 80 | TDP2 confirm 76
O=c1cc(-c2cccc([N+](=O)[O-])c2)[nH][nH]1	PAD4 inh 52, Apaf1 inhib 68, TDP2 inh 71, GSTO1 inh 38 | GSTO1 inh conf inactive | PAD4 confirm inactive | Apaf-1 inh conf2 inactive | Rh110 quench inactive | TDP2 confirm inactive
Cc1ccc(C2C(C#N)=C(N)Oc3n[nH]c(-c4cccs4)c32)cc1 (stereo not drawn)	PAD4 inh 41, TDP2 inh 32, GSTO1 inh 40 | GSTO1 inh conf inactive | PAD4 confirm inactive | TDP2 confirm inactive
Nc1cccc2nc3ccccc3cc12	none (no result: TDP2 inh)
Cc1ccc(S(=O)(=O)c2cc3c(=O)n4ccccc4nc3n(Cc3ccco3)c2=N)cc1C	none
CCCNC(=O)COC(=O)c1ccccc1C(=O)c1ccc(Cl)c([N+](=O)[O-])c1	none
O=C(O)c1cccc(NC2=C(N3CCOCC3)C(=O)c3ccccc3C2=O)c1	Apaf1 inhib 84, TDP2 inh 37, GSTO1 inh 47 | GSTO1 inh conf inactive | Apaf-1 inh conf2 81 | Rh110 quench inactive | Apaf1 inh interf inactive | TDP2 confirm 51
O=C(NC1=C(NC2CCS(=O)(=O)C2)C(=O)c2ccccc2C1=O)c1ccccc1 (stereo not drawn)	PAD4 inh 26, Apaf1 inhib 88, TDP2 inh 28, GSTO1 inh 81 | GSTO1 inh conf 71 | PAD4 confirm 22 | Apaf-1 inh conf2 92 | Rh110 quench inactive | Apaf1 inh interf inactive | TDP2 confirm 37
COC(=O)[C@]12C[C@H](CC(=O)N3CCOCC3)C(=O)N(Cc3cccc4ccccc34)C1=C[C@H](C(C)C)O[C@@H]2C1CC1	none (no result: PAD4 inh, Apaf1 inhib, GASC-1 inh, GSTO1 inh, UBC9 SUMO inh)
C[N+]1=C2N[C@@H](c3ccccc3)CC(=O)N2/C(=C\c2ccccc2)[C@@H]1Cc1ccccc1	none (no result: PAD4 inh, Apaf1 inhib, GASC-1 inh, GSTO1 inh, UBC9 SUMO inh)
CCOC(=O)[C@@]12CCCC3=C1N(CCC3)C(=O)[C@H]2CC(=O)NCCCOC	none (no result: PAD4 inh, Apaf1 inhib, GASC-1 inh, GSTO1 inh, UBC9 SUMO inh)
CCc1cc[n+](C2=C([O-])c3ccccc3C(=O)/C2=N\S(=O)(=O)c2cccs2)cc1	Apaf1 inhib 68, TDP2 inh 41, GSTO1 inh 83, UBC9 SUMO inh 59 | GSTO1 inh conf 82 | Apaf-1 inh conf2 64 | Rh110 quench inactive | Apaf1 inh interf inactive | TDP2 confirm 40
